Test results published in article PMC3334839 (The Journal of Neuroscience, 2012).
Residue numbers refer to the chain shown, from its start.

How the values were obtained:
[1] = target: T1, G254A mutant human α1 GlyR (Homo sapiens, UniProt P23415, G282A); experiment: Whole-cell patch-clamp of IGly in HEK-293 cells expressing G254A mutant α1 GlyRs; format: cell-based; conditions: AEA 5 min sustained incubation
T1 sequence (P23415 29-457 G282A): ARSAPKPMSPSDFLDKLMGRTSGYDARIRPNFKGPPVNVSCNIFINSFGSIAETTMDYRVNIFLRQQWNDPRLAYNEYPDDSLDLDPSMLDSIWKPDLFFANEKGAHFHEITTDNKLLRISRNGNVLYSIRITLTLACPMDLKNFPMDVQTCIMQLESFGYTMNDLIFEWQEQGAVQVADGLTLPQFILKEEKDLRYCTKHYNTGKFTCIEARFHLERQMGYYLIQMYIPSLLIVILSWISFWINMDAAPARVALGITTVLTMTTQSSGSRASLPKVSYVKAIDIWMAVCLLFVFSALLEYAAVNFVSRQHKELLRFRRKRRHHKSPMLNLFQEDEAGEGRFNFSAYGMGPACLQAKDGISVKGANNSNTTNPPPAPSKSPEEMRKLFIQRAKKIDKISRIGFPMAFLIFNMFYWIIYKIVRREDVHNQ

[2] = target: T2, S296A mutant human α1 GlyR (Homo sapiens, UniProt P23415, S324A); experiment: cell-based; format: cell-based; conditions: S296A α1
T2 sequence (P23415 29-457 S324A): T1 sequence (P23415 29-457 G282A) with A254G, S296A

S307A mutant rat α3 GlyR = target: T3, S307A mutant rat α3 GlyR (Rattus norvegicus, UniProt P24524, S329A); experiment: Whole-cell patch-clamp of IGly in HEK-293 cells expressing S307A mutant α3 GlyRs; format: cell-based; conditions: 10 μM AEA, 5 min sustained, EC2 Gly (100 μM)
T3 sequence (P24524 34-464 S329A): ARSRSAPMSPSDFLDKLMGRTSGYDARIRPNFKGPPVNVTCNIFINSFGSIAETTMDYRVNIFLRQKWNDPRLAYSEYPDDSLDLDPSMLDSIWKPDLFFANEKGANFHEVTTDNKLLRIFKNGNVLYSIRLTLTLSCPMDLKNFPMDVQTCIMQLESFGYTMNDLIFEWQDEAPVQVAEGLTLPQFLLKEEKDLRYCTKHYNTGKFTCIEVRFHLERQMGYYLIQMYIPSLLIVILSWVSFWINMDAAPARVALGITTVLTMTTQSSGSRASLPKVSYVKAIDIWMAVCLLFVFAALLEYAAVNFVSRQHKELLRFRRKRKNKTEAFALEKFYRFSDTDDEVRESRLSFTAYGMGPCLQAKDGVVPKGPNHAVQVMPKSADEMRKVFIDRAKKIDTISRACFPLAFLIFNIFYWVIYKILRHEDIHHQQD

[3] = target: T4, S296A mutant human 5-HT3A receptor (Homo sapiens, UniProt P46098, S319A); format: cell-based; conditions: 0.1 μM AEA, vs wild-type
T4 sequence (P46098 24-478 S319A): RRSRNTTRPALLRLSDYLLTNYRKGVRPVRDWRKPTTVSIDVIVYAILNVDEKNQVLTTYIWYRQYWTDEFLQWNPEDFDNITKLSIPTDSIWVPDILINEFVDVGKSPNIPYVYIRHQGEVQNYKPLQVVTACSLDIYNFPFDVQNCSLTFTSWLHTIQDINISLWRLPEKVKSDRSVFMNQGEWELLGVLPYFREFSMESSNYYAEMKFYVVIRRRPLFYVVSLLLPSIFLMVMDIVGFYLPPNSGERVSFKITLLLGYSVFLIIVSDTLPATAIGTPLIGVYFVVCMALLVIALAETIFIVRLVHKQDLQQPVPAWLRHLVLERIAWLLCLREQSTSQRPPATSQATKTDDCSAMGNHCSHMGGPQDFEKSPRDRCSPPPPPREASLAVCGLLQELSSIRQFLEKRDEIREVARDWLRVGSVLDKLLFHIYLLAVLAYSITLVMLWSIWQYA
Summary of the method: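 Human 5-HT3A receptors (wild-type or point mutant made by site-directed mutagenesis) transfected into HEK-293 cells. Cells recorded 2 d later, trypsin/EDTA-treated 2 h before, lifted, superfused with HEPES-buffered saline (pH 7.4). Whole-cell, CsCl pipette, −60 mV, 20–22°C. 5-HT 30 μM pulses before, during and after continuous 5 min test compound (0.1 μM) incubation; 5–7 cells, mean ± SE.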

[4] = test system: native GlyRs in cultured spinal neurons; experiment: Whole-cell patch-clamp of Gly-activated current; format: cell-based, rat; conditions: for average percent potentiation of IGly: concentration-response (Fig. 1E), EC2 Gly
Summary of the method: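 Spinal cords from postnatal day 0 rats, papain-dissociated (20 U/ml, 37°C, 40 min). Plated at 300,000 cells/ml on poly-d-lysine in MEM/10% FBS, cultured ≥10 d, washed 30 min in external solution. Whole-cell, −60 mV, 20–22°C.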

CCCCC/C=C\C/C=C\C/C=C\C/C=C\CCCC(=O)NCCO [AEA, anandamide]
AEA-induced potentiation of IGly [1]: 597 ± 77%
AEA-induced potentiation of IGly, simultaneous application ([2]; 10 μM AEA simultaneously applied only with Gly): 99 ± 20%
AEA-induced potentiation of IGly ([2]; 10 μM AEA, 5 min sustained, EC2 Gly (10 μM)): 131 ± 41%
AEA-induced potentiation of IGly (S307A mutant rat α3 GlyR): 249 ± 48%
effect of S296A mutation on AEA-induced inhibition of 5-HT-activated current [3]: did not significantly alter
time to maximal potentiation of IGly ([4]; 1 μM AEA sustained application): 5 min
average percentage potentiation of IGly ([4]; 1 μM AEA, 5 min sustained application, EC2 Gly (Fig. 1C)): 86 ± 24%
percentage potentiation of IGly, initial value ([4]; 1 μM AEA, after 1 min of AEA exposure, neurons): 6 ± 6%
average percent potentiation of IGly ([4]; 1 μM AEA): 79 ± 19%
average percent potentiation of IGly ([4]; 3 μM AEA): 236 ± 52%
average percent potentiation of IGly ([4]; 10 μM AEA): 636 ± 87%
average percent potentiation of IGly ([4]; 30 μM AEA): 800 ± 71%
